In ChEMBL document CHEMBL1122513, “Synthesis and antiviral activity of carbocyclic analogues of 2'-deoxyribofuranosides of 2-amino-6-substituted-purines and of 2-amino-6-substituted-8-azapurines” (J Med Chem, 1984):
≈ marks a conversion by molar mass, not a printed value. Where “and” joins values, the source holds several entries; their conditions need not be identical. Equal values may be shown once.

Tests used:
Human alphaherpesvirus 2 [1] = assay: In vitro antiviral activity in secondary cultures of rabbit kidney cells against HSV type 2 strain MS; 1.6-2.3; format: functional
Outline: (§1)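 Scored as a virus rating (VR) from inhibition of CPE caused by HSV-1 strain 377 or HSV-2 strain MS in secondary rabbit kidney cultures or Vero cells. VR ≥1.0 means definite activity, 0.5-0.9 marginal to moderate, and <0.5 usually none. Ranges are pooled from several tests.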

Human alphaherpesvirus 2 [2] = assay: Concentration required to inhibit HSV type 2 strain MS induced cytopathogenic affects by 50%; 6.4-30; format: functional
Outline: (§2)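 Inhibition of cytopathogenic effect caused by HSV-1 strain 377 or HSV-2 strain MS, replicating in secondary rabbit kidney cell cultures or in Vero cells. MIC₅₀ is the concentration giving 50% inhibition of virus-induced CPE. Ranges are pooled from several tests in either host cell type.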

Human alphaherpesvirus 1 [3] = assay: Concentration required to inhibit HSV type 1 strain 377 induced cytopathogenic affects by 50%; 6.4-9.8; format: functional; outline: as §2
Human alphaherpesvirus 1 [4] = assay: In vitro antiviral activity in secondary cultures of rabbit kidney cells against HSV type 1 strain 377; 2.5-3.1; format: functional; outline: as §1
Human alphaherpesvirus 2 [5] = assay: In vitro antiviral activity in secondary cultures of rabbit kidney cells infected with HSV type 2 strain MS; format: functional; outline: as §1
Human alphaherpesvirus 2 [6] = assay: Concentration required to inhibit HSV type 2 strain MS induced cytopathogenic affects by 50%; format: functional; outline: as §2
Human alphaherpesvirus 1 [7] = assay: In vitro antiviral activity in secondary cultures of rabbit kidney cells infected with HSV type 1 strain 377; format: functional; outline: as §1
Human alphaherpesvirus 1 [8] = assay: Concentration required to inhibit HSV type 1 strain 377 induced cytopathogenic affects by 50%; format: functional; outline: as §2
[9] = Compound was evaluated for cytotoxicity to KB cells (derived from human epidermoid carcinoma); format: cell-based; settings: read-out: ED50 (the source's name)
Outline: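 KB cells grown in culture and tested under the National Cancer Institute cytotoxicity protocol. The value is reported as ED50 in mcg/mL.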

L1210 [10] = assay: Antineoplastic activity of compound in mice inoculated with 10e 5 L1210 leukemia cells was measured as weight change after ip administration of 100 […]; format: functional, Mus musculus
Outline: (§3)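 Mice received 10⁵ L1210 leukemia cells ip on day 0, then compound ip as a solution or suspension q.d. days 1-9, following NCI protocols. Weight-change difference is the mean weight change of treated mice minus that of untreated leukemic controls, both measured on day 5.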

L1210 [11] = assay: Antineoplastic activity of compound in mice inoculated with 10e 5 L1210 leukemia cells was measured as weight change after ip administration of 200 […]; format: functional, Mus musculus; outline: as §3
Mus musculus [12] = assay: Antineoplastic activity of compound in mice inoculated with 10e 5 L1210 leukemia cells was measured as T/C after ip administration of 100 […]; format: functional
Outline: (§4)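 L1210 leukemia, 10⁵ cells inoculated intraperitoneally into mice on day 0, following NCI protocols. Compound given intraperitoneally as a solution or suspension once daily on days 1-9. T/C % compares lifespan of treated mice with untreated leukemic control mice.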

Mus musculus [13] = assay: Antineoplastic activity of compound in mice inoculated with 10e 5 L1210 leukemia cells was measured as T/C after ip administration of 200 […]; format: functional; outline: as §4
Human alphaherpesvirus 1 [14] = assay: Concentration required to inhibit HSV type 1 strain HF induced cytopathogenic affects by 50%; format: functional
Vaccinia virus = assay: In vitro for antiviral activity in secondary cultures of rabbit kidney cells infected with vaccinia virus; format: functional, Orthopoxvirus vaccinia
Human alphaherpesvirus 1 [15] = assay: In vitro antiviral activity in secondary cultures of rabbit kidney cells infected with HSV type 1 strain HF; format: functional
L1210 [16] = assay: Antineoplastic activity of compound in mice inoculated with 10e 5 L1210 leukemia cells was measured as weight change after ip administration of 100 mg/kg; format: functional, Mus musculus; settings: route intraperitoneal; outline: as §3
L1210 [17] = assay: Antineoplastic activity of compound in mice inoculated with 10e 5 L1210 leukemia cells was measured as weight change after ip administration of 200 mg/kg; format: functional, Mus musculus; settings: route intraperitoneal; outline: as §3
Mus musculus [18] = assay: Antineoplastic activity of compound in mice inoculated with 10e 5 L1210 leukemia cells was measured as T/C after ip administration of 100 mg/kg; format: functional; settings: route intraperitoneal; outline: as §4
Mus musculus [19] = assay: Antineoplastic activity of compound in mice inoculated with 10e 5 L1210 leukemia cells was measured as T/C after ip administration of 200 mg/kg; format: functional; settings: route intraperitoneal; outline: as §4
L1210 [20] = assay: Antineoplastic activity of compound in mice inoculated with 10e 5 L1210 leukemia cells was measured as weight change after ip administration of 50 […]; format: functional, Mus musculus; outline: as §3
Mus musculus [21] = assay: Antineoplastic activity of compound in mice inoculated with 10e 5 L1210 leukemia cells was measured as T/C after ip administration of 25 […]; format: functional; outline: as §4
Mus musculus [22] = assay: Antineoplastic activity of compound in mice inoculated with 10e 5 L1210 leukemia cells was measured as T/C after ip administration of 50 […]; format: functional; outline: as §4
L1210 [23] = assay: Antineoplastic activity of compound in mice inoculated with 10e 5 L1210 leukemia cells was measured as weight change after ip administration of 25 […]; format: functional, Mus musculus; outline: as §3
Human alphaherpesvirus 1 [24] = assay: In vitro antiviral activity in secondary cultures of rabbit kidney cells against HSV type 1 strain 377; format: functional; outline: as §1
L1210 [25] = assay: Antineoplastic activity of compound in mice inoculated with 10e 5 L1210 leukemia cells was measured as weight change after ip administration of 50 mg/kg; format: functional, Mus musculus; settings: route intraperitoneal; outline: as §3
Mus musculus [26] = assay: Antineoplastic activity of compound in mice inoculated with 10e 5 L1210 leukemia cells was measured as T/C after ip administration of 50 mg/kg; format: functional; settings: route intraperitoneal; outline: as §4
[27] = Human alphaherpesvirus 1, read-out: MIC50

Row | Structure (SMILES) | Virus rating (Human alphaherpesvirus 2 [5]) | MIC50 (Human alphaherpesvirus 2 [6]) | Virus rating (Human alphaherpesvirus 1 [7]) | MIC50 (Human alphaherpesvirus 1 [8]; [27]) | CC50 [9] | Weight change (L1210 [10]) | T/C (Mus musculus [12]) | other results
1 | Nc1ncnc2c1ncn2[C@@H]1O[C@H](CO)[C@@H](O)[C@@H]1O [VIDARABINE] | – | – | – | – | – | – | – | Virus rating (Human alphaherpesvirus 2 [1]): 1.6; MIC50 (Human alphaherpesvirus 2 [2]): 6.4 mg/L (≈ 23.9 µM); MIC50 (Human alphaherpesvirus 1 [3]): 6.4 mg/L (≈ 23.9 µM); Virus rating (Human alphaherpesvirus 1 [4]): 2.5
2 | Cc1cn(C2CC(CO)C(O)C2O)c(=O)[nH]c1=O (stereo unspecified) | 3.2 | 7 mg/L (≈ 27.3 µM) | 5.4 | 0.8 mg/L (≈ 3.12 µM) | – | – | – | –
3 | Nc1nc(O)c2nnn(C3CC(O)C(CO)C3)c2n1 (stereo unspecified) | 2.1 | 6.9 mg/L (≈ 25.9 µM) | 4.2 | 0.6 mg/L (≈ 2.25 µM) | > 100 mg/L | -2.4 g | 100% | Weight change (L1210 [11]): -3.2 g; T/C (Mus musculus [13]): 104%
4 | Nc1ccn([C@@H]2C[C@H](CO)[C@@H](O)[C@H]2O)c(=O)n1 (stereo in doubt; form 1) | – | – | – | – | – | – | – | MIC50 (Human alphaherpesvirus 1 [14]): 93 mg/L and <32 mg/L
5 | OCC1CC(n2cnc3c(O)ncnc32)C(O)C1O (stereo unspecified) | – | – | – | – | – | – | – | MIC50 (Human alphaherpesvirus 1 [14]; [27]): 97 mg/L (≈ 364 µM); Virus rating (Vaccinia virus): 1.9; Virus rating (Human alphaherpesvirus 1 [15]): 2.1
6 | Nc1nc(N)c2nnn(C3CC(O)C(CO)C3)c2n1 (stereo unspecified) | 2.3 | 10 mg/L (≈ 37.7 µM) | 4 and 4.4 | < 3.2 mg/L | > 100 mg/L | – | – | Weight change (L1210 [16]): -0.7 g; Weight change (L1210 [17]): -1.1 g; T/C (Mus musculus [18]): 96%; T/C (Mus musculus [19]): 92%; MIC50 (Human alphaherpesvirus 1 [8]): 2 mg/L (≈ 7.54 µM)
7 | Nc1ncnc2c1ncn2[C@@H]1C[C@H](CO)[C@@H](O)[C@@H]1O | – | – | – | – | – | – | – | Virus rating (Vaccinia virus): 1.5 and 1.7; Virus rating (Human alphaherpesvirus 1 [15]): 2.2 and 3.5
8 | Nc1nc(Cl)c2nnn(C3CC(O)C(CO)C3)c2n1 (stereo unspecified) | 1.9 | 23 mg/L (≈ 80.8 µM) | 5 and 4.5 | < 1 mg/L | 10 mg/L (≈ 35.1 µM) | -3.4 g | 100% | Weight change (L1210 [11]): -4.4 g; Weight change (L1210 [20]): -1.5 g; T/C (Mus musculus [13]): 78%; T/C (Mus musculus [21]): 118%; T/C (Mus musculus [22]): 105%; MIC50 (Human alphaherpesvirus 1 [8]): 1.6 mg/L (≈ 5.62 µM); Weight change (L1210 [23]): -1 g
9 | Nc1nc(Cl)c2ncn(C3CC(O)C(CO)C3)c2n1 (stereo unspecified) | 2 | 37 mg/L (≈ 130 µM) | 1.9 | 8.1 mg/L (≈ 28.5 µM) | 62 mg/L (≈ 219 µM) | -1 g | 106% | Weight change (L1210 [11]): -2.2 g; T/C (Mus musculus [13]): 106%
10 | Nc1nc(S)c2ncn(C3CC(O)C(CO)C3)c2n1 (stereo unspecified) | 1.7 | 32 mg/L (≈ 114 µM) | 4.9 | < 3.2 mg/L | > 100 mg/L | -0.2 g | 91% | Weight change (L1210 [11]): 0.5 g; T/C (Mus musculus [13]): 108%
11 | Nc1nc(O)c2ncn([C@@H]3C[C@H](CO)[C@@H](O)C3)c2n1 | 3.7 | 0.8 mg/L (≈ 3.02 µM) | >=4.6 | < 0.3 mg/L | 95 mg/L (≈ 358 µM) | -3.7 g | 96% | –
12 | OCC1CC(n2nnc3c(O)ncnc32)C(O)C1O (stereo unspecified) | – | – | – | – | – | – | – | MIC50 (Human alphaherpesvirus 1 [14]; [27]): 298 mg/L (≈ 1120 µM); Virus rating (Vaccinia virus): 1.2; Virus rating (Human alphaherpesvirus 1 [15]): 1.5
13 | Nc1nc(N)c2ncn(C3CC(O)C(CO)C3)c2n1 (stereo unspecified) | 2.9 | 2.4 mg/L (≈ 9.08 µM) | 4.5 | 0.6 mg/L (≈ 2.27 µM) | > 100 mg/L | – | – | Virus rating (Human alphaherpesvirus 1 [24]): 4.7; Weight change (L1210 [17]): -5.5 g; Weight change (L1210 [25]): -2.8 g; T/C (Mus musculus [19]): 79%; T/C (Mus musculus [26]): 104%; MIC50 (Human alphaherpesvirus 1 [8]): 0.3 mg/L (≈ 1.14 µM)
14 | Nc1ccn([C@@H]2C[C@H](CO)[C@@H](O)[C@H]2O)c(=O)n1 (stereo in doubt; form 2) | 3.2 | 2.4 mg/L (≈ 9.95 µM) | – | – | – | – | – | MIC50 (Human alphaherpesvirus 1 [14]): 68 mg/L (≈ 282 µM); Virus rating (Vaccinia virus): 0.9; Virus rating (Human alphaherpesvirus 1 [15]): 0.8
